Assay results taken from the RNAGym collection of RNA variant scans (doi:10.1126/science.aae0568).
Variants at the floor of the assay were thinned out.

B1: tRNA (parent)
chain: GUUCCGUUGGCGUAAUGGUAACGCGUCUCCCUCCUAAGGAGAAGACUGCGGGUUCGAGUCCCGUACGGAACG

Variants of: B1
Test: yeast fitness relative to wild type (ratio to wild type); higher = fitter; tRNA-Arg(CCU), competitive growth, 37 C, YPD
Method in brief: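 Genotype frequency changes were the basis for Darwinian fitness relative to wild type. The frequencies came from 100-nucleotide paired-end sequencing of gene amplicons from the start population and each end population of pooled yeast strains with tRNA-Arg(CCU) gene variants at the native locus. Competition ran in YPD at 37°C for 24 hours in six replicates, genotypes needed ≥ 100 starting reads, and estimates < 0.5 were set to 0.5.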

Point of comparison: U13C C62A, yeast fitness 0.68. Against it:
- A20C C30U C66U — lower, ≤ 0.5
- C4U U28A C30U A57G — lower, 0.547
- A14C C60A A70U — lower, ≤ 0.5
- G17C C27G — lower, 0.558
- U16A A37U C62A — lower, ≤ 0.5
- U54A U59C — lower, 0.613
- C5G C46U G51A U54G — lower, 0.571
- G52A A65G — higher, 0.86
- C4G G17A A43G — lower, ≤ 0.5
- C4A G17C G23C A45C A70G — lower, ≤ 0.5
- U3C C33G C60A — lower, ≤ 0.5
- C31A C62G — lower, 0.651
- A15U G18A A57U — lower, ≤ 0.5
- A21U G23A A42C U59G A69C — lower, ≤ 0.5
- C5G A14C G18A A40G C46U C49U U53A — lower, ≤ 0.5
- U2A A45U C62G — lower, ≤ 0.5
- G23A C27U A69G — lower, ≤ 0.5
- C5G A14C A37G G52U C62G — lower, ≤ 0.5
- G12A U64A — higher, 0.849
- G25U A45C C62A — higher, 0.777
- C5G C34U U35C — lower, 0.545
- U16A C34U A57G C60A — lower, ≤ 0.5
- U13A C27U C62U — higher, 0.786
- U2C C22U A40U — lower, 0.574
- A21G — higher, 1
- C30U G44C A65U — lower, ≤ 0.5
- G6C A45C G50A — lower, 0.629
- G23U A57G — lower, 0.665
- C30G G56A — higher, 0.75
- A15C C33G C60U C62U — lower, ≤ 0.5
- G6C G25A C27G U59A U64G — lower, ≤ 0.5
- C60U C61U U64G — lower, 0.677
- C29G A65G C66A — lower, ≤ 0.5
- A14U C27U C29G C31U — lower, ≤ 0.5
- U8C C24G G67U — lower, ≤ 0.5
- C22U G25A G41A C46A A69C — lower, 0.599
- C11G G39C G56C C61U — lower, ≤ 0.5
- C5G A14G A65U — lower, 0.538
- C4U C49G G68A A70C — lower, 0.606
- C31A A65C — higher, 0.89
- C30A G38A C55A A65C — lower, 0.58
- U16C G25C U47A A65G — lower, ≤ 0.5
- U7A U28A — lower, 0.605
- U2A C4A C46G G52A A70U — lower, ≤ 0.5
- G6C G10C C29U C30G A45U — lower, ≤ 0.5
- C4U A42G A69C — lower, 0.636
- G17A C31U C49G A69U — lower, ≤ 0.5
- G9A G17C C29G C49G — lower, ≤ 0.5
- A21U C24A C27A U32C U64A — lower, ≤ 0.5
- C30U A65U — higher, 0.876
- C5U A40U — higher, 0.833
- G9U U16G — lower, 0.612
- G10A A43G G56U A69G — lower, ≤ 0.5
- G10A U35C A45G C49G G56A A65C — lower, ≤ 0.5
- U16A C34U A36G A40C G44C — lower, ≤ 0.5
- C4A C5A G23A — lower, ≤ 0.5
- C46G C62G G67U — lower, 0.542
- C11G G41A G44C C66G — lower, ≤ 0.5
- U2A U8C C30G U59A U64A — lower, 0.569
- C11U A14G C31A C55U G68A — lower, ≤ 0.5
- C5U G58C G68A — lower, 0.513
- U35G G58C — lower, 0.653
- C4U U19A G50A G68U — lower, ≤ 0.5
- U16A U47C A69U — higher, 0.91
- C30G C46G A69U — lower, 0.586
- A15C A21G C27G A69U — lower, ≤ 0.5
- G41A U47A G48C — lower, 0.6
- C24G G25C C27A U59A C62A — lower, ≤ 0.5
- G9A U16C U32G G48C — lower, ≤ 0.5
- U8A U19C G48C U59A C66U — lower, 0.671
- G12A A15G C22U C31A U35G C61U A65C — lower, ≤ 0.5
- C11G U16A C30A — lower, 0.583
- G23C A42C — higher, 0.721
- U7A G51A — lower, 0.652
- G10A G44C A65C G67A — lower, ≤ 0.5
- U8C A20C — higher, 0.985
- G23C G56A A57G — lower, ≤ 0.5
- G39A C49G — lower, 0.66
- A15C A70G — higher, 0.795
- A20G C27U C33G A43G A57G C61U C62U — lower, ≤ 0.5
- G9A G18A G25C C30U — lower, ≤ 0.5
- C11G A20G C24U C31G — lower, ≤ 0.5
- U8C G68U — higher, 0.857
- G38C C55U — lower, 0.545
- A57U U64C — higher, 0.783
- C4U A36C U54C — lower, ≤ 0.5
- A15C G17C C22G C24A C31A G67C — higher, 0.752
- C29G A42U U47G A57C C61A — lower, ≤ 0.5
- A14G U26G G52C C60A — lower, 0.616
- A37U G51C A57C — lower, 0.552
- G44C A45U — higher, 0.905
- C5G U35C A69C — lower, 0.551
- U26C A40G A57C — lower, 0.56
- A15U U19A A36U U54A — lower, ≤ 0.5
- C11A U28G C34U — lower, ≤ 0.5
- G9C C60G G67A — lower, 0.572
- U7A C29G G38A G44A C46U C62G — lower, ≤ 0.5
- C22G A37C — higher, 0.721
- C4U U16A A20U U28C U35C G39C A42C G48A — lower, ≤ 0.5
- C5A G39A C49U G56C — lower, ≤ 0.5
- U26C C30G U64C — higher, 0.703
- C31G C33U U54G C55A — lower, ≤ 0.5
- C31U G44A A45U U47C — lower, 0.607
- C5U A45C U53G — lower, 0.574
- C11U C30U C46A — higher, 0.821
- G25C C30G C60U — lower, ≤ 0.5
- U2A G6A U16C C24U G38C A65C — lower, ≤ 0.5
- C4A G51A A70G — lower, 0.58
- C4U C11U — higher, 0.969
- A21G G41C A45U — lower, 0.546
- C4U C30U G48C G68C — lower, ≤ 0.5
- U3A C30G C31U C61U — lower, ≤ 0.5
- U3C U19C — higher, 0.929
- C24A A57C C60U G67C — lower, ≤ 0.5
- C5G A15G C66U — lower, ≤ 0.5
- C30G G52C A69C — lower, ≤ 0.5
- U7C C29A U32C C60A — lower, ≤ 0.5
- U13A A14G A37C G50C G51C — lower, 0.566
- A37U C49A G52A C55U G56A — lower, 0.529
- C27U G56C C66U — lower, ≤ 0.5
- G6C U16G — the same, 0.68
- C11U A43U C62A — lower, 0.605
- C5U A45U G68C — lower, 0.531
- C5G A42C G68U — lower, 0.593
- C11U A45G — higher, 0.96
- G10C A20G A21C C27A C49U U54A A70C — lower, 0.653
- U3A G52A C60A A69G — lower, ≤ 0.5
- A15U C31A U54C — lower, ≤ 0.5
- A15G C62A — higher, 0.798
- G25A C27G G41C — lower, 0.671
- U8C U19C A57U — lower, ≤ 0.5
- C5U C29U A43U — higher, 0.89
- C5A A20C C22A A36C C61U — lower, 0.531
- C33U A65C C66U — lower, 0.59
- U2G C4A C22U U28G A42U U64C — lower, ≤ 0.5
- C4A G9A C24U C30U A36G A57G G58A G63A — lower, ≤ 0.5
- U26C C29G U35C — lower, ≤ 0.5
- G6A U64C — higher, 0.874
- C5U U16G C24U — higher, 0.776
- C5G A14G G17A A20G U32C G56C C60G — lower, ≤ 0.5
- U8A C33U A65U — lower, 0.502
- A20C C24G C27U C31G A65C — lower, ≤ 0.5
- C5G C11A A15G G18A C30G U54C — lower, ≤ 0.5
- G17A C27G — lower, 0.535
- C11U G44A C55G — lower, 0.572
- G51A A65G — higher, 0.852
- C27U C34G A57G C62A — lower, ≤ 0.5
- A14U U28C A70C — lower, ≤ 0.5
- U8A C27U A40G C55U A57U — lower, ≤ 0.5
- U28A G51C C55G A57C U64A G67C — lower, ≤ 0.5
- C29U G56A — higher, 0.765
- U32C C60G A65U — lower, ≤ 0.5
- G25A G41A C46A A69C — higher, 0.935
- A14C C66G — lower, 0.558
- C5G U32C G58C — lower, 0.665
- C24G G38A U64A — lower, ≤ 0.5
- C29G A42G U64G — lower, ≤ 0.5
- A36U G39C C61U — lower, ≤ 0.5
- U2C U7G C33U C55A — lower, ≤ 0.5
- U13C A20C A42U — lower, 0.558
- C22A G25A G68A — lower, 0.676
- G38A A40U G50C C60G A65U — lower, ≤ 0.5
- U26G C27G C33U G39C C49U — lower, ≤ 0.5
- A21C U28A A40U C62G C66G — lower, ≤ 0.5
- G44C G50A G67C — lower, 0.604
- C29G C31U A43C G44C A65U — lower, 0.517
